# According to ChEMBL document CHEMBL3046177, “Plant growth inhibitory activity of p-hydroxyacetophenones and tremetones from Chilean endemic Baccharis species and some analogous: a comparative study” (J Agric Food Chem, 2002):
# pIC50: −log10 of the molar value. The source made the active and inactive calls. The calls are words filed in the database; no cut-off is given here.
# Assays:
# Physalis ixocarpa [1] = assay: Phytotoxicity against Physalis ixocarpa assessed as inhibition of seed respiration during germination after 72 hr; type: functional, organism-based; conditions: read-out: I50
# Method in brief: (§1)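 Oxygen uptake of germinating seeds measured polarographically with a Clark-type electrode at 25 °C in a nonilluminated cell over 5 and 10 min, at several compound concentrations. Expressed as percent of control (100%). Three experiments; RI50 from Probit analysis.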
# Trifolium pratense [2] = assay: Phytotoxicity against Trifolium pratense (red clover) assessed as inhibition of root development during seeding stage after 120 hr; type: functional, organism-based; conditions: for pIC50: read-out: I50
# Method in brief: (§2)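 Petri-dish seedling assay on filter paper wetted with test solution (MeOH < 1%), 28 °C in the dark. Coleoptile/hypocotyl and root lengths of all germinated seeds measured after 120 h, then plants dried to constant weight at 40 °C. Three replicates; 50% inhibitory concentrations by Probit analysis of percent inhibition versus concentration.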
# Trifolium pratense [3] = assay: Phytotoxicity against Trifolium pratense (red clover) assessed as inhibition of shoot development during seeding stage after 120 hr; type: functional, organism-based; conditions: for pIC50: read-out: I50; method in brief: as §2
# Physalis ixocarpa [4] = assay: Phytotoxicity against Physalis ixocarpa assessed as inhibition of root development during seeding stage after 120 hr; type: functional, organism-based; conditions: for pIC50: read-out: I50; method in brief: as §2
# Physalis ixocarpa [5] = assay: Phytotoxicity against Physalis ixocarpa assessed as inhibition of shoot development during seeding stage after 120 hr; type: functional, organism-based; conditions: for pIC50: read-out: I50; method in brief: as §2
# Lactuca sativa [6] = assay: Phytotoxicity against Lactuca sativa (lettuce) assessed as inhibition of root development during seeding stage after 120 hr; type: functional, organism-based; conditions: for pIC50: read-out: I50; method in brief: as §2
# Lactuca sativa [7] = assay: Phytotoxicity against Lactuca sativa (lettuce) assessed as inhibition of shoot development during seeding stage after 120 hr; type: functional, organism-based; conditions: for pIC50: read-out: I50; method in brief: as §2
# Lolium multiflorum [8] = assay: Phytotoxicity against Lolium multiflorum (Italian ryegrass) assessed as inhibition of root development during seeding stage after 120 hr; type: functional, organism-based; conditions: for pIC50: read-out: I50; method in brief: as §2
# Lolium multiflorum [9] = assay: Phytotoxicity against Lolium multiflorum (Italian ryegrass) assessed as inhibition of shoot development during seeding stage after 120 hr; type: functional, organism-based; conditions: for pIC50: read-out: I50; method in brief: as §2
# Trifolium pratense [10] = assay: Phytotoxicity against Trifolium pratense (red clover) assessed as inhibition of seed germination after 48 hr; type: functional
# Method in brief: (§3)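 Seeds of uniform size on Whatman No.1 filter paper in 85 mm Petri dishes, wetted with 8 or 10 mL deionized water or test solution (MeOH < 1%); controls got matching water/methanol. Sealed, incubated at 28 °C in the dark, scored at 48 h intervals; germination = 1 mm radicle extrusion. Three replicates.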
# [11] = Antioxidant activity assessed as inhibition of bleaching of water soluble crocin measured every 5 min by spectrophotometric analysis; type: functional
# Method in brief: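 Aqueous mixture of 10 µM crocin, 1 mM t-BuOOH and 0.5 M t-BuOH with serial dilutions of test compound, placed under UV254 light; crocin bleaching (absorbance decrease) and fluorescence emission at 440 and 470 nm followed every 5 min. Three experiments, mean ± SEM.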
# Spinacia oleracea [12] = assay: Inhibition of ATP synthesis in Spinacia oleracea (spinach) chloroplasts; type: functional
# Method in brief: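 Spinach thylakoids in 100 mM sorbitol, 5 mM MgCl2, 10 mM KCl, 1 mM Na+-tricine, pH 8, with 50 µM methyl viologen as Hill-reaction electron acceptor. Illuminated at 20 °C through 1% CuSO4 filter. ATP synthesis measured titrimetrically.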
# Spinacia oleracea [13] = assay: Inhibition of H+ uptake in Spinacia oleracea (spinach) chloroplasts; type: functional; conditions: for pIC50: read-out: I50
# Method in brief: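 Spinach thylakoids (from isolated chloroplasts, in sorbitol/tricine/MgCl2/NaCl buffer, pH 7.8) in 100 mM sorbitol, 5 mM MgCl2, 10 mM KCl, 1 mM Na+-tricine, pH 8, with 50 µM methyl viologen. Illuminated at 20 °C through 1% CuSO4 filter. H+ uptake recorded as pH rise from 8.0 to 8.1 with combination microelectrode on expanded scale.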
# Phaseolus vulgaris = assay: Inhibition of mitochondrial respiration in Phaseolus vulgaris root mitochondria assessed as reduction of oxygen uptake; type: functional; conditions: read-out: I50
# Method in brief: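 Mitochondria from roots of 72 h dark-grown (28 °C) bean seedlings, Percoll-gradient purified, 0.3-0.5 mg protein (Bradford) per run; integrity checked with HCN. Compounds in 0.5% methanol added after a constant state 3 rate with […] was reached. O2 uptake by Clark electrode; control is mitochondria with 0.5% MeOH. Three experiments; I50 by Probit.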
# Trifolium pratense [14] = assay: Phytotoxicity against Trifolium pratense (red clover) assessed as inhibition of seed respiration during germination after 72 hr; type: functional, organism-based; conditions: read-out: I50; method in brief: as §1
# Lactuca sativa [15] = assay: Phytotoxicity against Lactuca sativa (lettuce) assessed as inhibition of seed respiration during germination after 72 hr; type: functional, organism-based; conditions: read-out: I50; method in brief: as §1
# Lolium multiflorum [16] = assay: Phytotoxicity against Lolium multiflorum (Italian ryegrass) assessed as inhibition of seed respiration during germination after 72 hr; type: functional, organism-based; conditions: read-out: I50; method in brief: as §1
# Physalis ixocarpa [17] = assay: Phytotoxicity against Physalis ixocarpa assessed as inhibition of seed germination after 48 hr; type: functional; method in brief: as §3
# Lactuca sativa [18] = assay: Phytotoxicity against Lactuca sativa (lettuce) assessed as inhibition of seed germination after 48 hr; type: functional; method in brief: as §3
# Lolium multiflorum [19] = assay: Phytotoxicity against Lolium multiflorum (Italian ryegrass) assessed as inhibition of seed germination after 48 hr; type: functional; method in brief: as §3
# [20] = test system: Radical scavenging activity; assay: Antioxidant activity assessed as DPPH free radical scavenging activity after 30 min by TLC autographic assay; type: functional; conditions: in the assay text read “spectrophotometric assay” for “TLC autographic assay”; read-out: I50
# Physalis ixocarpa [21] = assay: Phytotoxicity against Physalis ixocarpa assessed as inhibition of seed respiration during germination after 24 hr; type: functional, organism-based; method in brief: as §1
# Lolium multiflorum [22] = assay: Phytotoxicity against Lolium multiflorum (Italian ryegrass) assessed as inhibition of seed germination at 500 uM after 48 hr; type: functional; method in brief: as §3
# Trifolium pratense [23] = assay: Increase of shoot development during seeding stage in Trifolium pratense (red clover) at 200 uM after 120 hr; type: functional, organism-based; method in brief: as §2
# Physalis ixocarpa [24] = assay: Increase of shoot development during seeding stage in Physalis ixocarpa up to 50 uM after 120 hr; type: functional, organism-based; method in brief: as §2
# Trifolium pratense [25] = assay: Increase of root development during seeding stage in Trifolium pratense (red clover) at 50 to 300 uM after 120 hr; type: functional, organism-based; method in brief: as §2
# Lactuca sativa [26] = assay: Increase of root development during seeding stage in Lactuca sativa (lettuce) at 50 to 300 uM after 120 hr; type: functional, organism-based; method in brief: as §2
# Trifolium pratense [27] = assay: Phytotoxicity against Trifolium pratense (red clover) assessed as inhibition of seed respiration during germination after 24 hr; type: functional, organism-based; method in brief: as §1
# Lactuca sativa [28] = assay: Phytotoxicity against Lactuca sativa (lettuce) assessed as inhibition of seed respiration during germination after 24 hr; type: functional, organism-based; method in brief: as §1
# Lolium multiflorum [29] = assay: Phytotoxicity against Lolium multiflorum (Italian ryegrass) assessed as inhibition of seed respiration during germination after 24 hr; type: functional, organism-based; method in brief: as §1
# [30] = test system: Lolium multiflorum (ryegrass); assay: Phytotoxicity against Lolium multiflorum (ryegrass) assessed as inhibition of seed germination at 500 uM after 48 hr
Structure (SMILES),pIC50 (Physalis ixocarpa [1]),pIC50 (Trifolium pratense [2]),pIC50 (Trifolium pratense [3]),pIC50 (Physalis ixocarpa [4]),pIC50 (Physalis ixocarpa [5]),pIC50 (Lactuca sativa [6]),pIC50 (Lactuca sativa [7]),pIC50 (Lolium multiflorum [8]),pIC50 (Lolium multiflorum [9]),GI50 (Trifolium pratense [10]),inhibition (Spinacia oleracea [12]),inhibition (Spinacia oleracea [13]),pIC50 (Spinacia oleracea [13]),GI50 (Physalis ixocarpa [17]),GI50 (Lactuca sativa [18]),GI50 (Lolium multiflorum [19]),I50 (Physalis ixocarpa [21]),I50 (Trifolium pratense [27]),I50 (Lactuca sativa [28]),I50 (Lolium multiflorum [29]),also measured
CC(=O)c1ccc(O)cc1 [4-HYDROXYACETOPHENONE],4.28,4.53,4.46,4.97,4.97,4.34,4.31,4.72,4.77,28.5 µM,Dose-dependent effect,Dose-dependent effect,4.13,15 µM,45.3 µM,14.4 µM,–,–,–,–,inhibition [11]: Active; pIC50 (Phaseolus vulgaris): 3.92; pIC50 (Trifolium pratense [14]): 4.28; pIC50 (Lactuca sativa [15]): 4.37; pIC50 (Lolium multiflorum [16]): 4.39
O=C1C(O)=C(O)C(=O)C(O)=C1O [TETROQUINONE],–,–,–,–,–,–,–,–,–,–,–,–,–,–,–,–,–,–,–,–,pIC50 [20]: 5.03
CC(=O)c1ccc(Br)cc1,–,–,–,–,–,–,–,–,–,inactive,–,–,–,inactive,inactive,inactive,inactive,inactive,inactive,inactive,inhibition at 500 µM (Lolium multiflorum [22]): 30%; Activity (Trifolium pratense [23]): Active; Activity (Physalis ixocarpa [24]): Active; Activity (Trifolium pratense [25]): Active; Activity (Lactuca sativa [26]): Active; I50 (Trifolium pratense [2]): inactive; I50 (Trifolium pratense [3]): inactive; I50 (Physalis ixocarpa [4]): inactive; I50 (Physalis ixocarpa [5]): inactive; I50 (Lactuca sativa [6]): inactive; I50 (Lactuca sativa [7]): inactive; I50 (Lolium multiflorum [8]): inactive; I50 (Lolium multiflorum [9]): inactive; inhibition at 500 µM [30]: 30%
C=C(C)[C@H]1Cc2cc(C(C)=O)ccc2O1 [TREMETONE],–,4.46,4.45,4.73,5.11,4.35,4.35,4.44,4.46,35.5 µM,Dose-dependent effect,Dose-dependent effect,4.15,31.8 µM,45 µM,37.5 µM,inactive,inactive,inactive,inactive,inhibition [11]: Active
C=C(C)[C@H]1Cc2c(ccc(C(C)=O)c2O)O1 [4-HYDROXY TREMETONE],4.54,4.33,4.32,4.90,4.82,4.78,4.72,4.65,4.58,17.8 µM,Dose-dependent effect,Dose-dependent effect,4.69,16.6 µM,21 µM,25.5 µM,–,–,–,–,pIC50 [20]: 4.27; inhibition [11]: Active; pIC50 (Phaseolus vulgaris): 4.35; pIC50 (Trifolium pratense [14]): 4.66; pIC50 (Lactuca sativa [15]): 4.57; pIC50 (Lolium multiflorum [16]): 4.41
CC(=O)c1ccccc1 [ACETOPHENONE],–,3.87,3.86,–,–,4.34,4.31,3.89,3.90,137 µM,–,–,–,inactive,47 µM,128 µM,inactive,inactive,inactive,inactive,inhibition at 500 µM (Lolium multiflorum [22]): 30%; I50 (Physalis ixocarpa [4]): inactive; I50 (Physalis ixocarpa [5]): inactive; inhibition at 500 µM [30]: 30%
COc1ccc(C(C)=O)cc1 [P-METHOXY-ACETOPHENONE],4.26,3.90,3.92,4.69,4.70,4.35,4.31,4.72,4.75,126 µM,Dose-dependent effect,Dose-dependent effect,4.18,23.5 µM,51.2 µM,18.1 µM,–,–,–,–,pIC50 (Phaseolus vulgaris): 3.82; pIC50 (Trifolium pratense [14]): 4.24; pIC50 (Lactuca sativa [15]): 4.25; pIC50 (Lolium multiflorum [16]): 4.40
"CC(=O)c1ccc2c(c1)C[C@H](C(C)C)O2 [10,11-DIHYDRO TREMETONE]",–,4.54,4.63,4.72,4.70,4.76,4.76,4.50,4.53,27.9 µM,–,–,–,24.7 µM,25.9 µM,31.5 µM,inactive,inactive,inactive,inactive,–
